Assay outcomes: PubChem, several laboratories
MPTP block: blocks calcium-induced mitochondrial swelling; isolated mouse mitochondria, Ca2+ swelling absorbance, 30 min; inhibition, % at 10 µM; 1.4% of 360,000 active; AID 602449;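 active = inhibition of 50% or more, scaled per plate between neutral and stimulator controls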;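 also: 0% = DMSO wells given calcium and 100% = 1 mM EGTA wells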
GRIN3A LBD mod: modulates the human NR3A ligand-binding domain | Tm shift relative to glycine control, % at 25 µM | AID 1259313 | 2.5% of 340,000 active | NR3A LBD differential scanning fluorimetry, Tm shift; 0% = protein alone, 100% = glycine-bound protein;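 active = melting temperature shift of at least 10% of the positive control shift, at one fixed dose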
SKN-1 inh: C. elegans SKN-1 inhibition. inhibition, % at 21.8 µM. 0.49% of 360,000 active. C. elegans VP596 Pgst-4::GFP/RFP ratio, acrylamide-induced, 24 h. AID 624304;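 active = interference check ratio from 0.5 to 1.5 plus GFP to RFP signal ratio inhibition reaching or exceeding a fixed threshold, cut at about 30% in these data, passing the limit was not always enough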
MT1-MMP act inh: inhibitors of human MT1-MMP activation; P50281; HT1080 RFP-PRO-GFP cells, GFP/RFP ratio fluorescence, overnight; percent of plate control window, DMSO zero; GFP/RFP ratio change, % at 20 µM; 0.061% of 360,000 active;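 active = GFP/RFP ratio change of at least 30% with cell ATP level not reduced by more than half and red fluorescence within 50% of control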
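Assay system: HT1080 cells carrying an RFP-PRO-GFP reporter | Dosing: Single dose of 20 µM compound, 1% DMSO final | Incubation: Cells overnight before dosing, compound overnight, 37 °C, 5% CO2 | Evaluation: GFP/RFP fluorescence ratio | Control set: DMSO and RFP-L50D-GFP cell wells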
ADAM10 inh: ADAM10 inhibition, QFRET primary screen. O14672. recombinant ADAM10, EDANS/DABCYL FRET peptide cleavage, 3 h. inhibition, % at 7 µM. 0.62% of 370,000 active;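 active = inhibition above a per-campaign cutoff equal to the mean of compounds falling between control-based bounds plus 3 SD, cut at about 20% in these data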;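 also: 0% = DMSO wells while the 100% control is not disclosed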
ADAM17 inh: inhibits human ADAM17; inhibition, % at 6.95 µM; 0.83% of 370,000 active; recombinant ADAM17, EDANS/DABCYL FRET peptide cleavage;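 active = inhibition above the mean of compounds lying between control limits plus 3 SD, set per campaign, cut at about 8.5% in these data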;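 also: 0% = DMSO-only wells as the low control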
Target sequence (P78536 215-824 limits assumed): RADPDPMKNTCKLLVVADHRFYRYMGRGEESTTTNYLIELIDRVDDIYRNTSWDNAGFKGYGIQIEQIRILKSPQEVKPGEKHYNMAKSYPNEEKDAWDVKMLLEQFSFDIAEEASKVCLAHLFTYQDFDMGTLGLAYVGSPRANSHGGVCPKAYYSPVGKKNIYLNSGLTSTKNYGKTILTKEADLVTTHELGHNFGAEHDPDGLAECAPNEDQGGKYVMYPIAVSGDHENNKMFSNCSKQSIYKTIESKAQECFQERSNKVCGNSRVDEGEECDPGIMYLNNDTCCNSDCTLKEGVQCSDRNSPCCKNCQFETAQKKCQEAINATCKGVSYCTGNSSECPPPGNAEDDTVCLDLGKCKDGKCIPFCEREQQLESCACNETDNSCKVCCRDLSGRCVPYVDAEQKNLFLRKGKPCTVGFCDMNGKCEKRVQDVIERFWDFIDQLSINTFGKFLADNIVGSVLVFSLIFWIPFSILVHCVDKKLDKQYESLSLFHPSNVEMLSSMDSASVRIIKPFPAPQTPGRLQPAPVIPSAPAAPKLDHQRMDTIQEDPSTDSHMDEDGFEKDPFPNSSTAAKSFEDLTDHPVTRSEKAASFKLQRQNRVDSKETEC
Active calls of the source: *; / = not tested or not shown. A selection: hits, their analogues and other compounds. The true share with any hit is near 4.7%.

SMILES	MPTP block	GRIN3A LBD mod	SKN-1 inh	MT1-MMP act inh	ADAM10 inh	ADAM17 inh
O=C1c2cccc3cccc(c23)C(=O)N1/N=C/c1ccc(O)cc1O	3	25*	-10	-4	8	0
CCOC(=O)N1CCN(C(=O)Nc2ccc3nc(C)sc3c2)CC1	-1	3	-14	-2	-24	-6
CN(C(=O)CSc1nnc(-c2cccs2)n1C1CC1)C1CCS(=O)(=O)C1 (stereo not drawn)	0	1	0	0	-13	-9
Oc1cccc(Nc2nc(-c3ccccc3)nc3ccccc23)c1	3	28*	4	0	-11	-7
Cc1cccc(NC(=O)/C=C/c2ccc([N+](=O)[O-])s2)c1	12	12*	-6	-177	2	1
Cc1ccc(-n2c(N)c(C#N)c(-c3ccc(Cl)cc3)c(C#N)c2=O)cc1	1	20*	-5	2	6	-2
Fc1ccccc1/C=C/c1ccc2ccccc2n1	3	-437	88*	0	-13	-1
COc1cccc(C(=O)Nc2ccc3[nH]ncc3c2)c1	0	3	8	-3	12	1
COCC(=O)Nc1ccc(S(=O)(=O)Nc2ccccn2)cc1	-2	0	1	-2	-9	-6
CCCCCCCCCCCCN1[C@@H](CC(=O)O)c2cc(C(F)(F)F)ccc2S1(=O)=O	14	-3	-11	4	22*	2
Oc1nc(Nc2ccc(F)cc2)sc1/C=C1\C=Nc2ccccc21	40	34*	0	-10	7	2
O=C(CNc1cccc2ccccc12)N/N=C/c1ccccn1	2	-1	2	4	-132	-43
COc1ccc(C(=O)NC(NC(=S)Nc2ccc(S(N)(=O)=O)cc2)C(Cl)(Cl)Cl)cc1 (stereo not drawn)	3	13*	-31	2	20	7
COc1ccc(Cl)cc1C(=O)Nc1ccncc1	-1	1	1	-10	8	-6
C=CCNC(=O)COC(=O)c1ccc(Cl)c(S(N)(=O)=O)c1	-1	1	6	-1	2	-4
O=C(COC(=O)c1cn(-c2ccccc2)nc1-c1ccccc1)Nc1ncc(Cl)cc1Cl	9	-6	14	-12	-10	0
COC(=O)C1=C(\O)CCCC/C=C\1C(=O)O	0	0	19	2	-2	-2
CCCc1cc(C(=O)Nc2nccs2)cs1	0	0	33*	9	2	0
CC(=O)Oc1ccc(/C=C2/SC(=S)N(Cc3ccccc3)C2=O)cc1	5	-3	-15	-110	0	-2
CCCCOc1ccc(C(=O)NC2CCCCN(Cc3ccccc3C)C2=O)cc1 (stereo not drawn)	/	/	/	/	1	0
Cc1c(/C=N\NC(=O)c2c[nH]c3ccccc23)cnn1C	0	-7	3	0	7	2
CC(=O)c1ccc(S(=O)(=O)N(CCCO)Cc2cc3cc(C)ccc3[nH]c2=O)cc1	0	-4	23	-4	-7	-1
CC(=O)c1ccc(NC(=O)c2ccc(NC(=O)c3ccco3)cc2)cc1	0	13*	-14	1	/	/
COCC(C)N1CCC(n2nccc2NC(=O)CCOc2ccccc2)CC1 (stereo not drawn)	-1	-1	-9	-6	-5	-4
CCN(CC)c1ccc(C=N/C(C#N)=C(\N)C#N)cc1	12	27*	28	17	-7	1
SMILES	MPTP block	GRIN3A LBD mod	SKN-1 inh	MT1-MMP act inh	ADAM10 inh	ADAM17 inh
S=c1nc2[nH]c3ccccc3c2n[nH]1	-1	20*	3	3	-15	-3
CCCCCCCCCCCCCCCC[n+]1ccc(/C=N/O)cc1	15	25*	43*	-39	18	1
COc1cc(/C=N/NS(=O)(=O)c2ccc3ccccc3c2)ccc1OCCN1CCOCC1	-1	15*	-1	6	-1	1
CN(C)CCN(C(=O)c1ccc2ccccc2c1)c1nc2cc3c(cc2s1)OCCO3	0	13*	-8	0	-6	-4
CC(C)=CCc1c(-c2ccc(O)cc2O)oc2cc3c(c(O)c2c1=O)C=CC(C)(C)O3	/	31*	/	/	/	/
Cc1ccccc1COc1ccc(/C=C(\C#N)C(N)=O)cc1	-1	6	3	1	-2	-1
Cc1sc2ncnc(NCC(c3ccccc3)N(C)C)c2c1C (stereo not drawn)	4	0	-3	-6	8	-1
Cc1nc(NC(=O)c2cccs2)ccc1Br	0	-2	36*	0	0	-2
Cc1ccc(NC(=O)c2ccc3c(c2)OCO3)cc1Cl	1	17*	-7	5	5	1
c1ccc2c(-c3csc(-c4ccncc4)n3)c[nH]c2c1	4	27*	20	-7	-1	0
Clc1cccc(-c2nc3nc4ccccc4nc3n2Cc2ccccc2)c1	1	12*	0	0	-19	-1
CCC(C)(C)n1nnnc1C(c1cc2cc(C)ccc2[nH]c1=O)N1CCCC1 (stereo not drawn)	1	-2	10	-2	-45	-14
CN(C)S(=O)(=O)c1cc(NC(=O)COC(=O)Cc2ccc(Br)cc2)ccc1Cl	8	15*	-5	2	11	0
C=CC[C@@H](CC(=O)N[C@@H](CO)Cc1ccccc1)C(=O)N[C@@H](COC(=O)[C@@H](CC=C)Cc1ccc(F)cc1)Cc1c[nH]c2ccccc12	-2	-385	10	-12	-7	1
COc1ccc(C(=O)C2(C(=O)NC3CCCC3)CC(c3ccccc3C(F)(F)F)=NO2)cc1 (stereo not drawn)	/	/	/	/	7	2
COCc1c(C(=O)N/N=C/c2cccc3ccccc23)nnn1-c1nonc1N	0	31*	7	3	-2	3
CS(=O)(=O)c1ccc2nc(NC(=O)c3ccc(NS(=O)(=O)c4cccc([N+](=O)[O-])c4)cc3)sc2c1	7	16*	4	2	7	0
Brc1ccc(-c2csc(-c3c[nH]c4ccccc34)n2)cc1	0	47*	4	0	7	6
COc1ccccc1CNC(=O)OCc1nccnc1C(=O)Nc1ccc(Br)cn1	1	3	-14	1	-1	-3
C=CCNc1nc(-c2sc(NC(=O)CC)nc2C)cs1	-1	5	19	-8	-8	-5
CN(CC(=O)N1CCc2ccccc21)S(=O)(=O)c1ccc(Br)s1	1	15*	24	-2	9	5
